# Test results published in ChEMBL document CHEMBL1123042, “Ring-substituted 1,1,2,2-tetraalkylated 1,2-bis(hydroxyphenyl)ethanes. 4. Synthesis, estrogen receptor binding affinity, and evaluation of antiestrogenic and mammary tumor inhibiting activity of symmetrically disubstituted 1,1,2,2-tetramethyl-1,2-bis(hydroxyphenyl)ethanes” (1985).
# Several values for one entry are separate records, joined by “and”; a condition that tells them apart may be missing. Equal values may be shown once.
# Experiments:
# Rattus norvegicus [1] = test: Percent increase in tumor size (>150%) in DMBA-induced mammary carcinoma in rats at 2 mg/kg/day; type: functional
# [2] = target: T1, Estrogen receptor (Mus musculus) (UniProt O08537+P19785); test: Anti-uterotrophic effect in mice at 1000 ug; type: functional
# T1 sequence (O08537 whole entry, looked up): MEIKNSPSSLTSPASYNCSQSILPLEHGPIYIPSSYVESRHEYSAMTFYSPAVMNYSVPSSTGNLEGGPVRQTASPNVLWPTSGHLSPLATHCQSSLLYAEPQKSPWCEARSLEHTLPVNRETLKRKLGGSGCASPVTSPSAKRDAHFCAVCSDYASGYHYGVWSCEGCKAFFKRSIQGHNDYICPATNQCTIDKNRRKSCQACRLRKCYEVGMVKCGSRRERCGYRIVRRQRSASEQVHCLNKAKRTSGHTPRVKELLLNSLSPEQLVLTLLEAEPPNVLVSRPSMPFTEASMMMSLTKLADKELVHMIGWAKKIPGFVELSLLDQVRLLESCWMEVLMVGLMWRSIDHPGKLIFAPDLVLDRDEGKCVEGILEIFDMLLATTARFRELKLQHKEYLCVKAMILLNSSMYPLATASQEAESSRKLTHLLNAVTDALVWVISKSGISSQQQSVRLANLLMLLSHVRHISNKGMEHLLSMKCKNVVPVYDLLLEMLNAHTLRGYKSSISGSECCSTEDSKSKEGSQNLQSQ
# T1 sequence (P19785 whole entry, looked up): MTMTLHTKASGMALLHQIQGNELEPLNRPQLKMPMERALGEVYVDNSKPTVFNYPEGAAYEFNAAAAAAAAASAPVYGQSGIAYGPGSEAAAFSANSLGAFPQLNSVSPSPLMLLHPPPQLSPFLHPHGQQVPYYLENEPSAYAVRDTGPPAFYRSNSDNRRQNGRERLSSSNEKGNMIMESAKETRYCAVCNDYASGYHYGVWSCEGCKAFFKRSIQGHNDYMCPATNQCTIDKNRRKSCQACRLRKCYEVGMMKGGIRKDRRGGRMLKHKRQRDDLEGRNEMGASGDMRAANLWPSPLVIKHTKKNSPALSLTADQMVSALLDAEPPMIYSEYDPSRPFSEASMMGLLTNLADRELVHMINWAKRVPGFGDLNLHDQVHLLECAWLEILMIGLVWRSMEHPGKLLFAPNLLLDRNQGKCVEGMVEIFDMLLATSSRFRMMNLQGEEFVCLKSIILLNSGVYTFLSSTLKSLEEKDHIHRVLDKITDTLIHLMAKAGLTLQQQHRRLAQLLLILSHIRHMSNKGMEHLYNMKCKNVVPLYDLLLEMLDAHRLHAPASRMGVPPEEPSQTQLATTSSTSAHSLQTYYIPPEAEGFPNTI
# How it was run: (§1)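 Immature NMRI mice, 20 days old (14.5 ± 1.2 g), randomly grouped 10 per group. Given daily subcutaneous test compound in 0.1 mL olive oil for 3 days, together with estrone to stimulate uterine growth. Uteri taken 24 h after last injection, fixed in Bouin's solution, washed, dried and weighed. Read-out is inhibition of estrone-stimulated uterine growth.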
# Rattus norvegicus [3] = test: ercent reduction in tumor size (<50%) in DMBA-induced mammary carcinoma in rats at 5 mg/kg/day; type: functional
# Rattus norvegicus [4] = test: Percent remission in DMBA-Induced Mammary Carcinoma in rats at 5 mg/kg/day; type: functional
# Rattus norvegicus [5] = test: Percent change in body weight in DMBA-induced mammary carcinoma in rats after 7 day therapy at 5 mg/kg/day; type: functional
# [6] = target: T1, Estrogen receptor (Mus musculus); test: Anti-uterotrophic effect in mice at 1 ug; type: functional; how it was run: as §1
# Rattus norvegicus [7] = test: Percent reduction in tumor size (<50%) in DMBA-induced mammary carcinoma in rats at 2 mg/kg/day; type: functional
# [8] = target: Estrogen receptor (Bos taurus) (UniProt Q9XSB5+P49884); test: Relative binding affinity for calf uterine estrogen receptor compared to [3H]estradiol; type: protein assay
# How it was run: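 Competition binding with calf uterine cytosol and [3H]estradiol, incubated 16 h at 4 °C and stopped with dextran-coated charcoal. Supernatant radioactivity counted after centrifugation. Six competitor concentrations spanned 50% displacement on a semilog plot. RBA = (molar E2 concentration / competitor concentration each giving 50% reduction of bound [3H]E2) × 100.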
# [9] = target: T1, Estrogen receptor (Mus musculus); test: Uterotrophic effect in mice at 100 ug; type: functional, tissue-based; details: Uterus
# How it was run: (§2)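 Immature female NMRI mice, 20 days old (14.5 ± 1.2 g), 10 per randomized group. Received test compound subcutaneously in 0.1 mL olive oil daily for 3 days. Uteri removed 24 h after final dose, Bouin-fixed, washed, dried and weighed to measure stimulation of uterine growth.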
# Rattus norvegicus [10] = test: Percent unchanged tumor size (51-150%) in DMBA-induced mammary carcinoma in rats at 5 mg/kg/day; type: functional
# [11] = target: T1, Estrogen receptor (Mus musculus); test: Anti-uterotrophic effect in mice at 0 ug; type: functional; how it was run: as §1
# [12] = target: T1, Estrogen receptor (Mus musculus); test: Percent inhibition of estrone stimulated uterine growth in mice at 1000 […]; type: functional; how it was run: as §1
# Rattus norvegicus [13] = test: Percent change in tumor area in DMBA-induced carcinoma in rats after 28 day therapy at 2 mg/kg; type: functional
# [14] = target: T1, Estrogen receptor (Mus musculus); test: Percent inhibition of estrone stimulated uterine growth in mice at 10 […]; type: functional; how it was run: as §1
# Rattus norvegicus [15] = test: Percent unchanged tumor size (51-150%) in DMBA-induced mammary carcinoma in rats at 2 mg/kg/day; type: functional
# [16] = target: T1, Estrogen receptor (Mus musculus); test: Uterotrophic effect in mice at 1 ug; type: functional, tissue-based; details: Uterus; how it was run: as §2
# [17] = target: T1, Estrogen receptor (Mus musculus); test: Uterotrophic effect in mice at 10 ug; type: functional, tissue-based; details: Uterus; how it was run: as §2
# Rattus norvegicus [18] = test: Percent remission in DMBA-Induced Mammary Carcinoma in rats at 2 mg/kg/day; type: functional
# [19] = target: T1, Estrogen receptor (Mus musculus); test: Anti-uterotrophic effect in mice at 0.1 ug; type: functional; how it was run: as §1
# Rattus norvegicus [20] = test: Percent change in tumor area in DMBA-induced carcinoma in rats after 28 day therapy at 5 mg/kg; type: functional
# Rattus norvegicus [21] = test: Percent increase in tumor size (>150%) in DMBA-induced mammary carcinoma in rats at 5 mg/kg/day; type: functional
# [22] = target: T1, Estrogen receptor (Mus musculus); test: Anti-uterotrophic effect in mice at 100 ug; type: functional; how it was run: as §1
# [23] = target: T1, Estrogen receptor (Mus musculus); test: Uterotrophic effect in mice at 0 ug; type: functional, tissue-based; details: Uterus; how it was run: as §2
# Rattus norvegicus [24] = test: Percent change in body weight in DMBA-induced mammary carcinoma in rats after 7 day therapy at 2 mg/kg/day; type: functional
# [25] = target: T1, Estrogen receptor (Mus musculus); test: Anti-uterotrophic effect in mice at 10 ug; type: functional; how it was run: as §1
# [26] = target: T1, Estrogen receptor (Mus musculus); test: Percent inhibition of estrone stimulated uterine growth in mice at 100 […]; type: functional; how it was run: as §1
# [27] = target: T1, Estrogen receptor (Mus musculus); test: Uterotrophic effect in mice at 1000 ug; type: functional, tissue-based; details: Uterus; how it was run: as §2
# [28] = target: T1, Estrogen receptor (Mus musculus); test: Anti-uterotrophic effect in mice at 500 ug; type: functional; how it was run: as §1
# [29] = target: T1, Estrogen receptor (Mus musculus); test: Percent inhibition of estrone stimulated uterine growth in mice at 5 […]; type: functional; how it was run: as §1
# [30] = target: T1, Estrogen receptor (Mus musculus); test: Anti-uterotrophic effect in mice at 50 ug; type: functional; how it was run: as §1
# [31] = target: T1, Estrogen receptor (Mus musculus); test: Percent inhibition of estrone stimulated uterine growth in mice at 50 […]; type: functional; how it was run: as §1
# [32] = target: T1, Estrogen receptor (Mus musculus); test: Percent inhibition of estrone stimulated uterine growth in mice at 500 […]; type: functional; how it was run: as §1
# [33] = target: T1, Estrogen receptor (Mus musculus); details: Uterus
# [34] = target: T1, Estrogen receptor (Mus musculus)
# [35] = target: T1, Estrogen receptor (Mus musculus); test: Uterotrophic effect in mice at 80 ug; type: functional, tissue-based; details: Uterus; how it was run: as §2
# [36] = target: T1, Estrogen receptor (Mus musculus); test: Uterotrophic effect in mice at 24 ug; type: functional, tissue-based; details: Uterus; how it was run: as §2
# [37] = target: T1, Estrogen receptor (Mus musculus); test: Uterotrophic effect in mice at 8 ug; type: functional, tissue-based; details: Uterus; how it was run: as §2
# [38] = target: T1, Estrogen receptor (Mus musculus); test: Uterotrophic effect in mice at 250 ug; type: functional, tissue-based; details: Uterus; how it was run: as §2
# [39] = target: T1, Estrogen receptor (Mus musculus); test: Anti-uterotrophic effect in mice at 5 ug; type: functional; how it was run: as §1
# Rattus norvegicus [40] = test: Percent reduction in tumor size (<50%) in DMBA-induced mammary carcinoma in rats at 5 mg/kg/day; type: functional
SMILES,relative binding affinity (RBA) [8],Effect [9],Effect [11],Effect [16],Effect [17],Effect [23],Effect [27],Effect [28],Effect [30],further results
CC(C)(c1cc(O)ccc1Cl)C(C)(C)c1cc(O)ccc1Cl,3.5,33,13.7,14.7,22.6,11.1,35.7,37.8,44.2 and 34.9,inhibition [29]: 7%; Inhibition (alpha = 0.01) [31]: 36%; Inhibition (alpha = 0.01) [32]: 27%
Cc1ccc(O)cc1C(C)(C)C(C)(C)c1cc(O)ccc1C,0.9,–,–,–,–,–,–,–,–,–
COc1ccc(O)cc1C(C)(C)C(C)(C)c1cc(O)ccc1OC,< 0.01,–,–,–,–,–,–,–,–,–
C[C@]12CC[C@@H]3c4ccc(O)cc4CC[C@H]3[C@@H]1CCC2=O,–,–,–,–,–,–,–,–,–,uterine weight [33]: 45.3 mg/100 g; uterine weight [34]: 47.8 mg/100 g
CC(C)(c1cc(O)cc(Cl)c1)C(C)(C)c1cc(O)cc(Cl)c1,0.01,–,–,–,–,–,–,–,–,–
CC(C)(c1cccc(O)c1)C(C)(C)c1cccc(O)c1,3,–,–,–,–,9.2,13.4,–,–,Effect [35]: 15.4; Effect [36]: 15.7; Effect [37]: 9.8; Effect [38]: 14.6

# Now from value to compound, other results behind:
relative binding affinity (RBA) [8],Effect [9],Effect [11],Effect [16],Effect [17],Effect [23],Effect [27],Effect [28],Effect [30],SMILES,further results
6.4,42.6,13.8,27,38.8,16.4,38.5,–,–,CC(C)(c1ccc(O)cc1F)C(C)(C)c1ccc(O)cc1F,Change of size (Rattus norvegicus [1]): 18%; Effect [2]: 34.2; Change of size (Rattus norvegicus [3]): 10%; Remission (Rattus norvegicus [4]): 74%; Change of weight (Rattus norvegicus [5]): -4%; Effect [6]: 49.9; Change of size (Rattus norvegicus [7]): 4%; Change of size (Rattus norvegicus [10]): 3%; inhibition [12]: 40%; Change of area (Rattus norvegicus [13]): 22%; inhibition [14]: 20%; Change of size (Rattus norvegicus [15]): 14%; Remission (Rattus norvegicus [18]): 64%; Effect [19]: 47.7; Change of area (Rattus norvegicus [20]): -47%; Change of size (Rattus norvegicus [21]): 13%; Effect [22]: 35.9; Change of weight (Rattus norvegicus [24]): -3.1%; Effect [25]: 41; inhibition [26]: 35%
3.6,–,–,–,–,9.2,14.3,–,–,CC(C)(c1ccc(O)cc1)C(C)(C)c1ccc(O)cc1,Effect [35]: 15.8; Effect [36]: 15.7; Effect [37]: 10.6; Effect [38]: 13.3
0.45,–,–,–,–,–,–,–,–,COc1cc(O)ccc1C(C)(C)C(C)(C)c1ccc(O)cc1OC,–
3.4,32.7,13.7,35.8,51.5,13.7,35.2,35.2,38.9,CC(C)(c1ccc(O)cc1Cl)C(C)(C)c1ccc(O)cc1Cl,Effect [39]: 48.4; inhibition [31]: 17%; inhibition [32]: 29%
2.6,28,13.7,16.6,22.2,11.1,38,37.3,50,Cc1cc(O)ccc1C(C)(C)C(C)(C)c1ccc(O)cc1C,Effect [39]: 51.2; inhibition [32]: 22%
4,22.6,13.7,15.4,16.6,9.7,35.6,32.5,37.2,CC(C)(c1cc(O)ccc1F)C(C)(C)c1cc(O)ccc1F,Change of size (Rattus norvegicus [1]): 77%; Remission (Rattus norvegicus [4]): 0%; Change of size (Rattus norvegicus [40]): 4%; Change of weight (Rattus norvegicus [5]): 2.9%; Remission (Rattus norvegicus [7]): 7%; Change of size (Rattus norvegicus [10]): 7%; Change of area (Rattus norvegicus [13]): 441%; Change of size (Rattus norvegicus [15]): 16%; Remission (Rattus norvegicus [18]): 0%; Change of area (Rattus norvegicus [20]): 396%; Change of size (Rattus norvegicus [21]): 89%; Effect [39]: 48.6; Change of weight (Rattus norvegicus [24]): 3.5%; inhibition [31]: 29%; inhibition [32]: 43%
